The test system of test [1] is UACC-62. Nature of the test: Growth inhibitory concentration required against human melanoma UACC-62 cancer cell line. It is filed as functional. The procedure, abridged: (§1)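 Screen over 10^-4 to 10^-8 M in a human cancer cell line panel. GI50 is the concentration giving 50% growth inhibition of the individual cell line.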
Test [2] deals with HCT-116. As to the kind of experiment: Growth inhibitory concentration against human colon cancer HCT116 cell line. It is filed as functional. The method, boiled down:
as §1

Test [3] deals with MDA-MB-435. Nature of the test: Growth inhibitory concentration required against human breast MDA-MB-435 cancer cell line. It is filed as functional. The procedure, abridged: as §1
Test [4] can be described thus: Average concentration required for 50% growth inhibition of human cancer cell line (tested). It is filed as functional. As to conditions: Cancer cell lines. The procedure, abridged: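 Mean graph midpoint: average of the individual cell line GI50 values across all cancer lines screened over 10^-4 to 10^-8 M. GI50 values falling outside this range were set to 10^-8 M (below) or 10^-4 M (above).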

Test [5] concerns MDA-MB-231. Nature of the test: Inhibitory concentration against growth of MDA-MB-231 cancer cell line. It is filed as functional, cell-based. To be noted: Homo sapiens. The procedure, abridged: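 MDA-MB-231 cells in DMEM/F12 (1:1) with 10% FBS, seeded at 1000 cells/well and attached overnight. Cells were exposed to compound for 48 h. Proliferation was read by BrdU-incorporation colorimetric ELISA or by cell counting, in triplicate, with experiments repeated at least twice.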

Test [6] deals with Tubulin (Bos taurus, UniProt Q6B856+Q862L2+Q862F3). As to the kind of experiment: Inhibitory concentration against bovine tubulin polymerization. The format is functional. The procedure, abridged: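 Bovine brain tubulin, 1.2 mg/mL (12 μM), was preincubated with a range of compound concentrations and then chilled on ice. GTP was added and assembly followed by turbidity at 350 nm for 20 min at 26 °C. IC50 is the concentration halving assembly at 20 min, from at least two independent assays.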

Test [7] deals with HUVEC. Nature of the test: Inhibitory concentration required against growth of HUVEC […] cell line. The format is functional, cell-based. To be noted: Homo sapiens. The procedure, abridged:
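HUVEC, used up to five passages in EGM with bovine brain extract and antibiotic-antimycotic, seeded at 3000 cells/well and attached overnight. Cells were exposed to compound for 48 h. Proliferation was read by BrdU-incorporation colorimetric ELISA or by cell counting, in triplicate, with experiments repeated at least twice.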

Test [8] concerns SN12C. As to the kind of experiment: Growth inhibitory concentration required for against human renal SN12C cancer cell line. It is filed as functional. The procedure, abridged: as §1
Test [9] concerns SF-539. As to the kind of experiment: Growth inhibitory concentration required against human CNS SF-539 cancer cell line. The format is functional. The procedure, abridged:
as §1

Test [10] deals with OVCAR-3. As to the kind of experiment: Growth inhibitory concentration required against human ovarian OVCAR-3 cancer cell line. It is filed as functional. The procedure, abridged: as §1
Test [11] deals with DU-145. Nature of the test: Growth inhibitory concentration required against human prostate DU-145 cancer cell line. The format is functional. The method, boiled down:
as §1

Test [12] concerns HOP-62. As to the kind of experiment: Growth inhibitory concentration against human lung cancer HOP-62 cell line. The format is functional. The procedure, abridged: as §1

What is called GI50 is the concentration giving 50% growth inhibition. Read a high GI50 as less potent growth inhibition. Usually IC50 stands for the concentration that inhibits the measured activity by half. Read a low IC50 as inhibition by little substance. Turning to `COc1cc2c(cc1O)CC[C@@H]1[C@@H]2CC[C@@]2(C)[C@H]1CC[C@@]2(O)C(F)(F)F`, the 50% growth inhibitory concentration (GI50) in test [1] turned out to be 18.2 µM; in [2] it was 22.4 µM; in test [3], 16.2 µM; in test [4], 19.5 µM; in [8], 24.5 µM; in test [9] it was 19.5 µM. In addition, the figures for the concentration for 50% growth inhibition (GI50) in [10] and in test [11] were 15.8 µM and 18.2 µM, respectively. Moreover, the half-inhibitory concentration (IC50) in test [5] is 49.3 µM; in [6] it was more than 40 µM; in [7], 40 µM.

For `CCOc1cc2c(cc1O)CC[C@@H]1[C@@H]2CC[C@]2(C)[C@@H](O)CC[C@@H]12`, the values for the concentration for half-maximal inhibition (IC50) in test [5] and in test [7] were 0.55 µM and 0.12 µM, respectively.

Turning to `CCOc1cc2c(cc1O)CC[C@@H]1[C@@H]2CC[C@@]2(C)[C@H]1CC[C@]2(C)O`, the GI50 is 5 µM in test [12]; 3.74 µM in [1]; 3.5 µM in test [2]; 1.3 µM in [3]; 4.7 µM in test [4]; 4.5 µM in test [8]. The concentration for 50% growth inhibition (GI50) in test [9] was determined as 2.8 µM; in test [10] it was 2.8 µM; in test [11], 5.2 µM. The IC50 in test [5] turned out to be 18.4 µM; in test [6], 4.8 µM; in test [7] it was 5.7 µM.

As for `CC#Cc1cc2c(cc1O)CC[C@@H]1[C@@H]2CC[C@]2(C)[C@@H](O)CC[C@@H]12`, the IC50 was 3.99 µM in [5] and 0.52 µM in test [7].

As for `COCc1cc2c(cc1O)CC[C@@H]1[C@@H]2CC[C@]2(C)[C@@H](O)CC[C@@H]12`, the GI50 in test [12] turned out to be 83.2 µM; in test [1] it was 24.5 µM; in [2], 33.1 µM; in [3] it was 7.8 µM; in test [4] it was 38 µM; in [8], 56.2 µM. In addition, the GI50 in test [9] was found to be 33.9 µM; in [10], 40.7 µM; in test [11], 64.6 µM. Besides, the figures for the IC50 in test [5], in [6] and in test [7] were 54 µM, more than 40 µM and 28.8 µM, respectively.

On to `CCC(=O)c1cc2c(cc1O)CC[C@@H]1[C@@H]2CC[C@]2(C)[C@@H](O)CC[C@@H]12`, for which the concentration for 50% growth inhibition (GI50) amounted to 15.1 µM in test [12]; 11.5 µM in [1]; 9.3 µM in test [2]; 2.4 µM in test [3]; 12 µM in test [4]; 13.8 µM in [8]. Besides, the 50% growth inhibitory concentration (GI50) in test [9] turned out to be 11.7 µM; in test [10], 4 µM; in test [11], 15.5 µM. Besides, the figures for the concentration for half-maximal inhibition (IC50) in test [5], in [6] and in [7] were 15.8 µM, more than 40 µM and 22.5 µM, respectively.

Turning to `COc1cc2c(cc1O)CCC1[C@@H]2CC[C@@]2(C)[C@H]1CCC2(F)F` (single isomer, unassigned), the concentration for 50% growth inhibition (GI50) in test [12] came to 81.3 µM; in test [1] it was 58.9 µM; in test [2], 66.1 µM; in [3] it was 35.5 µM; in test [4], 40.7 µM; in [8], 24.5 µM. The 50% growth inhibitory concentration (GI50) in test [9] came out at 31.6 µM; in test [10] it was 43.7 µM; in test [11] it was 56.2 µM. Further, the figures for the concentration for half-maximal inhibition (IC50) in test [5], in test [6] and in test [7] were 70.8 µM, more than 40 µM and 58.3 µM, respectively.

For `CN(C)CCC/N=C/c1cc2c(cc1O)CC[C@@H]1[C@@H]2CC[C@]2(C)[C@@H](O)CC[C@@H]12`, the GI50 in [12] is 21.4 µM; in [1] it was 13.8 µM; in test [2] it was 12.6 µM; in test [3] it was 22.9 µM; in test [4], 20 µM; in [8] it was 25.7 µM. The results for the GI50 in test [9], in test [10] and in test [11] were 18.2 µM, 19.5 µM and 20.9 µM, respectively. For the same molecule, in [6], the IC50 is more than 40 µM.

For the molecule `COc1cc2c(cc1O)CC[C@@H]1[C@@H]2CC[C@@]2(C)[C@H]1CC[C@]2(C)[C@H](O)c1ccccc1`, the GI50 in [12] is 18.2 µM; in test [1], 13.5 µM; in test [2], 17 µM; in test [3] it was 16.2 µM; in test [4] it was 14.5 µM; in test [8], 14.1 µM. The GI50 in test [9] turned out to be 17.8 µM; in test [10], 14.1 µM; in test [11], 5.1 µM. For the same molecule, the IC50 in test [5] was 47.2 µM; in test [6], more than 40 µM; in test [7] it was 21 µM.

Turning to `C[C@]1(O)CC[C@H]2[C@@H]3CCc4cc(O)ccc4[C@H]3CC[C@@]21C`, the GI50 in test [12] was 18.2 µM; in test [1], 1.48 µM; in [2] it was 0.7 µM; in test [3], 0.19 µM; in test [4], 2.5 µM; in [8], 10.2 µM. Also, the concentration for 50% growth inhibition (GI50) in test [9] was 0.35 µM; in [10], 0.66 µM; in test [11], 2 µM. Also, the IC50 in test [5] came to 7.14 µM; in test [6], 5.6 µM; in [7], 3.09 µM.

For the molecule `COc1cc2c(cc1O)CC[C@@H]1[C@@H]2CC[C@@]2(C)[C@H]1CC[C@]2(C)O`, the GI50 in [12] came to 15.2 µM; in test [1] it was 6.3 µM; in test [2], 2.8 µM; in test [3], 1.4 µM; in test [4], 10.2 µM; in test [8] it was 7.8 µM. The GI50 in test [9] worked out at 6.9 µM; in [10] it was 7.1 µM; in [11] it was 12.3 µM. Also, the IC50 in [5] is 3.33 µM; in test [6], more than 40 µM; in [7], 2.4 µM.

On to `C/C(COc1cc2c(cc1O)CC[C@@H]1[C@@H]2CC[C@]2(C)[C@@H](O)CC[C@@H]12)=N/O`, for which the concentration for 50% growth inhibition (GI50) in test [12] turned out to be 23.4 µM; in [1] it was 15.5 µM; in [2], 18.2 µM; in test [3], 24 µM; in test [4], 24 µM; in test [8], 27.5 µM. The concentration for 50% growth inhibition (GI50) amounted to 20.9 µM in test [9], 20.4 µM in test [10] and 29.5 µM in test [11]. This molecule also returned an IC50 in test [6] of more than 40 µM.

In the case of `C=C1CC[C@H]2[C@@H]3CCc4cc(O)c(OCC)cc4[C@H]3CC[C@]12C`, the GI50 is 0.56 µM in test [12]; 0.54 µM in test [1]; 0.6 µM in [2]; 0.08 µM in test [3]; 0.79 µM in [4]; 0.19 µM in test [8]. The figures for the GI50 in [9], in [10] and in [11] were 0.12 µM, 0.28 µM and 0.47 µM, respectively. For the same molecule, the half-inhibitory concentration (IC50) was 0.7 µM in test [5], 2.9 µM in test [6] and 0.26 µM in [7].

With `CC(=O)c1cc2c(cc1O)CC[C@@H]1[C@@H]2CC[C@]2(C)[C@@H](O)CC[C@@H]12`, the GI50 is 5.4 µM in test [12]; 24.5 µM in test [1]; 4.3 µM in [3]; 17.4 µM in [4]; 53.7 µM in test [8]; 18.6 µM in test [9]. In addition, the 50% growth inhibitory concentration (GI50) in [10] was determined as 25.7 µM; in test [11], 55 µM. In addition, the IC50 in [5] is 13.6 µM; in [6], more than 20 µM; in test [7], 15.6 µM.

For the molecule `CC#Cc1cc2c(cc1O)CC[C@@H]1[C@@H]2CC[C@@]2(C)[C@H]1CC[C@]2(C)O`, the GI50 in test [12] worked out at 3.1 µM; in test [1] it was 4 µM; in test [2], 4.3 µM; in [3], 0.3 µM; in test [4], 3.2 µM; in test [8], 7.4 µM. Further, the results for the GI50 in [9], in test [10] and in test [11] were 2.6 µM, 1.5 µM and 4.1 µM, respectively. The half-inhibitory concentration (IC50) was 5.99 µM in test [5], 11 µM in [6] and 1.94 µM in test [7].

On to `C[C@]12CC[C@@H]3c4cc(C(F)(F)C(F)(F)F)c(O)cc4CC[C@H]3[C@@H]1CC[C@@H]2O`, for which the GI50 amounted to 13.8 µM in [1]; 17.8 µM in [2]; 12 µM in test [3]; 18.6 µM in test [4]; 16.6 µM in test [8]; 18.2 µM in test [9]. Also, the GI50 came out at 13.2 µM in test [10] and 14.5 µM in [11]. Further, the figures for the IC50 in test [5], in [6] and in test [7] were 47.5 µM, more than 40 µM and 25 µM, respectively.

On to `C[C@]12CC[C@@H]3c4cc(/C=N/C5CC5)c(O)cc4CC[C@H]3[C@@H]1CC[C@@H]2O`, for which the GI50 turned out to be 24 µM in [12]; 16.2 µM in test [1]; 12.3 µM in test [2]; 16.2 µM in test [3]; 16.6 µM in test [4]; 70.8 µM in [8]. Also, the results for the GI50 in test [9], in [10] and in test [11] were 17 µM, 14.5 µM and 16.6 µM, respectively. In test [6], the IC50 is more than 40 µM.
